In brackets after ≈: the same amount, converted by molar mass.
Assays:
[1] = Kinetic solubility of the compound in HCL buffer at pH 2 after 30 mins by nephelometry; assay type: physicochemical; settings: read-out: Kinetic_solubility
How it was run: (§1)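 Kinetic aqueous solubility determined by nephelometry.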

[2] = Kinetic solubility of the compound in phosphate buffer at pH 6.5 after 30 mins by nephelometry; assay type: physicochemical; settings: read-out: Kinetic_solubility; how it was run: as §1
[3] = Plasma concentration in Swiss mouse at 30 mg/kg, po via gavage administration measured at 60 to 120 mins; assay type: ADME, organism-based; settings: in vivo
How it was run: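 Non-fasted male Swiss outbred mice (24–33 g) with free access to food and water, two mice per dose. Dosed by bolus tail-vein IV injection or oral gavage. Blood taken up to 24 h by submandibular bleed or terminal cardiac puncture into tubes with heparin and a stabilization cocktail, at most two samples per mouse. Plasma stored at -20 °C until analysis.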

[4] = Apparent permeability across apical to basolateral side in human Caco2 cells assessed as mass balance; assay type: ADME, cell-based; settings: Caco-2, read-out: permeability
[5] = Plasma concentration in Swiss mouse at […], iv via bolus administration measured up to 30 mins; assay type: ADME, organism-based
[6] = Apparent permeability across basolateral to apical side in human Caco2 cells assessed as mass balance; assay type: ADME, cell-based; settings: Caco-2, read-out: permeability
[7] = Apparent permeability across apical to basolateral side in human Caco2 cells; assay type: ADME, cell-based; settings: Caco-2
[8] = Plasma concentration in Swiss mouse at […], po via gavage administration measured up to 30 mins; assay type: ADME, organism-based; settings: in vivo, 0.5 h

Structure (SMILES) | solubility kinetic at 0.5 h [1] | solubility kinetic at 0.5 h [2] | also measured
CCCSc1nncc(-c2cnnc(SCCC)n2)n1 | 3.1 to 6.3 µg/mL (≈ 10.1 to 20.4 µM) | 3.1 to 6.3 µg/mL (≈ 10.1 to 20.4 µM) | –
CCCCSc1nncc(-c2cnnc(SCCCC)n2)n1 | < 1.6 µg/mL | < 1.6 µg/mL | –
CSc1nncc(-c2cnnc(SC)n2)n1 | 6.3 to 12.5 µg/mL (≈ 25 to 49.5 µM) | 3.1 to 6.3 µg/mL (≈ 12.3 to 25 µM) | –
CC(C)CSc1nncc(-c2cnnc(SCC(C)C)n2)n1 | 1.6 to 3.1 µg/mL (≈ 4.75 to 9.21 µM) | 1.6 to 3.1 µg/mL (≈ 4.75 to 9.21 µM) | –
OCCCSc1nncc(-c2cnnc(SCCCO)n2)n1 | 25 to 50 µg/mL (≈ 73.4 to 147 µM) | 60 to 100 µg/mL (≈ 176 to 294 µM) | –
CSc1nncc(-c2cnnc(SC3CCCC3)n2)n1 | 6.3 to 12.5 µg/mL (≈ 20.6 to 40.8 µM) | 6.3 to 12.5 µg/mL (≈ 20.6 to 40.8 µM) | –
CSc1nncc(-c2cnnc(SCCN(C)C)n2)n1 | 6.3 to 12.5 µg/mL (≈ 20.4 to 40.4 µM) | 6.3 to 12.5 µg/mL (≈ 20.4 to 40.4 µM) | Drug uptake [3]: Active; recovery [4]: 85%; concentration at 0.5 h [5]: > 20 nM; recovery [6]: 90%; Papp A→B [7]: 49 ×10⁻⁶ cm/s; Drug uptake [8]: Not Active
CSc1nncc(-c2cnnc(SCCCO)n2)n1 | 50 to 100 µg/mL (≈ 169 to 337 µM) | 50 to 100 µg/mL (≈ 169 to 337 µM) | –
COc1nncc(-c2cnnc(OC)n2)n1 | > 100 µg/mL | 50 to 100 µg/mL (≈ 227 to 454 µM) | –
CSc1nncc(-c2cnnc(OCCN(C)C)n2)n1 | 25 to 50 µg/mL (≈ 85.2 to 170 µM) | 50 to 100 µg/mL (≈ 170 to 341 µM) | –
COCCSc1nncc(-c2cnnc(SCCOC)n2)n1 | 12.5 to 25 µg/mL (≈ 36.7 to 73.4 µM) | 12.5 to 25 µg/mL (≈ 36.7 to 73.4 µM) | –
